The species named for series [1] is Mus musculus. Description: In vitro degradation rate constant in Mouse serum. Format: ADME. The essentials: (§1)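 Prodrug added from DMSO standard to an initial 50 or 10 µg/mL in one of four media at 37 °C with shaking: fresh human serum, fresh mouse serum, mouse brain homogenate (1:1 g/mL in physiological phosphate buffer), or phosphate buffer pH 7.4. Sampled 0–10 h. Dihydropyridine, quaternary salt and parent drug were measured by ion-pair HPLC at 260 nm. k is the terminal-phase ln(concentration)–time regression slope, with the associated half-life.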

A short description of series [2]: In vitro degradation rate constant in phosphate buffer at pH 7.4. Format: ADME. An outline of the steps: as §1
A short description of series [3]: Half life in Mouse brain hom. The class given is ADME, organism-based. Particulars: brain homogenate. The essentials: as §1
Series [4] can be described thus: Half life in Mouse serum. The class given is ADME, organism-based. An outline of the steps: as §1
Series [5] in a line: Half life in phosphate buffer at pH 7.4. Format: ADME. An outline of the steps: as §1
The species named for series [6] is Mus musculus. Description: In vitro degradation rate constant Mouse brain hom. The class given is ADME. The essentials: as §1
The species named for another series is Homo sapiens. Put plainly: In vitro degradation rate constant in Human serum. The class given is ADME. An outline of the steps:
as §1

A short description of series [7]: In vitro anti-HIV activity was determined in peripheral blood mononuclear cells. Format: functional, Homo sapiens.
Series [8] in a line: Half life in Human serum. The class given is ADME, organism-based. An outline of the steps: as §1
The nature of series [9]: in vivo. Particulars: serum.
Series [10] in a line: (§2) Half life of the compound. Format: ADME.
Series [11] in a line: as §2. Format: functional.
The conditions of series [12]: serum.
Series [13] is described as follows: in vivo. The conditions noted are these: brain.
A short description of series [14]: Relative brain exposure of the compound.

As a reminder, the half-life is how long it takes for the measured level to halve. A higher half-life goes with slow loss. As usually defined, the EC50 is the concentration needed to bring the measured effect to its halfway point. High values mean a less potent agent, low ones a more potent agent. A word on the AUC: it is the area under the concentration-time curve, a measure of exposure. The low end stands for less exposure, the high end for more exposure.

In the case of `Cc1cn([C@H]2C[C@H](N=[N+]=[N-])[C@@H](COC(=O)C3=CN(C)C=CC3)O2)c(=O)[nH]c1=O`, the Rate constant in the series filed under Mus musculus [1] is 0.49 h⁻¹; in series [2], 0.21 h⁻¹; in the series listed under Mus musculus [6], 3.89 h⁻¹; in the series listed under Homo sapiens it was 0.09 h⁻¹. Also, the half-life in series [3] was 0.18 h; in [4], 1.4 h; in series [5] it was 3.23 h; in [8], 7.7 h. Moreover, the EC50 in series [7] (Homo sapiens) came to 1.6 nM. Moreover, in the series “in vivo [9]”, the AUC stood at 1270 ng·h/mL.
Turning to `[N-]=[N+]=N[C@H]1C[C@H](n2ccc(=O)[nH]c2=O)O[C@@H]1CO` (stereo in doubt; form 2) [NAVURIDINE], the AUC was 2090 ng·h/mL. For the same compound, the T1/2 in series [10] amounted to 0.84 h. The same compound yielded an EC50 in series [7] (Homo sapiens) of 200 nM. The AUC in the series “in vivo [9]” was 25800 ng·h/mL.
The compound `Cc1cn([C@H]2C[C@H](N=[N+]=[N-])[C@@H](CO)O2)c(=O)[nH]c1=O` [ZIDOVUDINE] showed a half-life in series [10] of 0.54 h. The compound further gave a T1/2 in [11] of 15.8 h. Further, a half-maximal effect in [7] (Homo sapiens) (EC50) was put at 2 nM. Moreover, the values for the AUC (in [12]; in the series “in vivo [9]”) were 25380 ng·h/mL and 26600 ng·h/mL, respectively.
Take `Cc1cn([C@H]2C[C@H](N=[N+]=[N-])[C@@H](COC(=O)c3ccc[n+](C)c3)O2)c(=O)[nH]c1=O.[I-]`: the Rate constant in the series listed under Mus musculus [1] was found to be 0.64 h⁻¹; in [2], 0.55 h⁻¹; in the series listed under Mus musculus [6], 0.41 h⁻¹; in the series listed under Homo sapiens it was 0.02 h⁻¹. The half-life was 1.69 h in series [3], 1.08 h in [4], 1.25 h in series [5] and 34.6 h in series [8]. The AUC stood at 1290 ng·h/mL in “in vivo [13]” and 600 ng·h/mL in “in vivo [9]”.
Consider `CN1C=CCC(C(=O)OC[C@H]2O[C@@H](n3ccc(=O)[nH]c3=O)C[C@@H]2N=[N+]=[N-])=C1`, for which the Rate constant in the series listed under Mus musculus [1] was 1.24 h⁻¹; in [2] it was 0.33 h⁻¹; in the series listed under Mus musculus [6], 4.15 h⁻¹; in the series listed under Homo sapiens it was 0.16 h⁻¹. The half-life was 0.17 h in series [3], 0.56 h in series [4], 2.13 h in [5] and 4.33 h in [8]. The compound also showed an EC50 in [7] of 1000 nM. Further, the AUC in “in vivo [9]” turned out to be 4430 ng·h/mL.
In turn, `[N-]=[N+]=N[C@H]1C[C@H](n2ccc(=O)[nH]c2=O)O[C@@H]1CO` (stereo in doubt; form 1) [NAVURIDINE] registered an AUC of 11430 ng·h/mL. In series [10], this compound returned a T1/2 of 4.34 h. This compound also returned a Rel brain exposure in series [14] of 5.47. In addition, the AUC in [12] was found to be 25790 ng·h/mL.
As to `C[n+]1cccc(C(=O)OC[C@H]2O[C@@H](n3ccc(=O)[nH]c3=O)C[C@@H]2N=[N+]=[N-])c1.[I-]`, the Rate constant in the series filed under Mus musculus [1] came to 1.36 h⁻¹; in series [2], 0.8 h⁻¹; in the series listed under Mus musculus [6], 1.07 h⁻¹; in the series listed under Homo sapiens it was 0.14 h⁻¹. For the same compound, the half-life in series [3] was 0.65 h; in series [4], 0.51 h; in [5] it was 0.87 h; in [8], 4.95 h. The exposure (AUC) in “in vivo [13]” came to 3910 ng·h/mL; in the series “in vivo [9]”, 1210 ng·h/mL.

Values taken from ChEMBL document CHEMBL1124875, “Brain targeting of anti-HIV nucleosides: synthesis and in vitro and in vivo studies of dihydropyridine derivatives of 3'-azido-2',3'-dideoxyuridine and 3'-azido-3'-deoxythymidine” (J Med Chem, 1990).
